ChEMBL document CHEMBL1944568, “Synthesis and biological evaluation of benzo[d]imidazole derivatives as potential anti-cancer agents” (Bioorg Med Chem Lett, 2012)
The source made the active and inactive calls. No cut-off for these calls is given here.

How the values were obtained:
MCF7 [1] = experiment: Cytotoxicity against human MCF7 cells after 48 hrs by MTT assay; assay type: functional; details: MCF7, 48 h
HCT-116 [2] = experiment: Cytotoxicity against human HCT116 cells after 48 hrs by MTT assay; assay type: functional; details: HCT-116, 48 h
CDK9/cyclin T1 = CDK9/cyclin T1 (Homo sapiens, UniProt P50750); experiment: Inhibition of CDK9/CyclinT1; assay type: protein-complex assay
HCT-116 [3] = experiment: Cell cycle arrest in human HCT116 cells at 5 times GI50 after 24 hrs by AnnexinV/PI staining-based flow cytometry; assay type: functional
HCT-116 [4] = experiment: Induction of apoptosis in human HCT116 cells assessed as at 5 times GI50 after 24 hrs by AnnexinV/PI staining-based flow cytometry
HCT-116 [5] = experiment: Induction of apoptosis in human HCT116 cells assessed as caspase-3 activation at GI50 after 24 hrs; assay type: functional, cell-based
In short: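 HCT-116 cells exposed for 24 h at the respective GI₅₀ or 5×GI₅₀ concentration, with a DMSO control, then assayed for caspase-3 activity. Data are mean ± s.d. of two independent experiments, and significance versus DMSO was set at p <0.05.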

[6] = molecular target: Cyclin-dependent kinase 2/cyclin A (Homo sapiens) (UniProt P24941+P20248+P78396); experiment: Inhibition of CDK2/Cyclin A; assay type: protein-complex assay
HCT-116 [7] = experiment: Induction of apoptosis in human HCT116 cells assessed as early apoptosis cells at 5 times GI50 after 24 hrs by AnnexinV/PI staining-based flow cytometry; assay type: functional
In short: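 HCT-116 cells were treated for 24 h alongside a DMSO control, stained with annexin V/PI and analysed by flow cytometry. Early apoptotic cells were scored as AnnV+/PI−, and late apoptotic cells as AnnV+/PI+. Values are mean ± s.d.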

HCT-116 [8] = experiment: Cell cycle arrest in human HCT116 cells assessed as accumulation at G2/M phase at 5 times GI50 after 24 hrs by […]PI staining-based flow cytometry; assay type: functional
MCF7 [9] = experiment: Ratio of DRB GI50 to compound GI50 for human MCF7 cells; assay type: functional
HCT-116 [10] = experiment: Ratio of DRB GI50 to compound GI50 for human HCT116 cells; assay type: functional
[11] = molecular target: Cyclin-dependent kinase 9 (Homo sapiens) (UniProt P50750); experiment: Inhibition of CDK9 in human HCT116 cells assessed as reduction in MDM2 protein level at GI50 after 24 hrs by Western blot analysis; assay type: cell-based; details: HCT-116
[12] = molecular target: Cyclin-dependent kinase 9 (Homo sapiens) (UniProt P50750); experiment: Inhibition of CDK9-mediated phosphorylation of RNA polymerase 2 at Ser2 in human HCT116 cells after 24 hrs by Western blot analysis; assay type: cell-based; details: HCT-116
In short: (§1)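 Western blot of HCT-116 cells after 24 h treatment across a concentration series, probing RNAPII CTD pSer-2 with β-actin as the internal loading control.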

[13] = molecular target: Cyclin-dependent kinase 9 (Homo sapiens) (UniProt P50750); experiment: Inhibition of CDK9-mediated phosphorylation of RNA polymerase 2 at Ser2 in human HCT116 cells at GI50 after 24 hrs by Western blot analysis; assay type: cell-based; details: HCT-116; in short: as §1
[14] = molecular target: Cyclin-dependent kinase 9 (Homo sapiens) (UniProt P50750); experiment: Inhibition of CDK9 in human HCT116 cells assessed as reduction in Mcl-1 protein level at GI50 after 24 hrs by Western blot analysis; assay type: cell-based; details: HCT-116

CDK9/cyclin T1, sequence (O60563 whole entry): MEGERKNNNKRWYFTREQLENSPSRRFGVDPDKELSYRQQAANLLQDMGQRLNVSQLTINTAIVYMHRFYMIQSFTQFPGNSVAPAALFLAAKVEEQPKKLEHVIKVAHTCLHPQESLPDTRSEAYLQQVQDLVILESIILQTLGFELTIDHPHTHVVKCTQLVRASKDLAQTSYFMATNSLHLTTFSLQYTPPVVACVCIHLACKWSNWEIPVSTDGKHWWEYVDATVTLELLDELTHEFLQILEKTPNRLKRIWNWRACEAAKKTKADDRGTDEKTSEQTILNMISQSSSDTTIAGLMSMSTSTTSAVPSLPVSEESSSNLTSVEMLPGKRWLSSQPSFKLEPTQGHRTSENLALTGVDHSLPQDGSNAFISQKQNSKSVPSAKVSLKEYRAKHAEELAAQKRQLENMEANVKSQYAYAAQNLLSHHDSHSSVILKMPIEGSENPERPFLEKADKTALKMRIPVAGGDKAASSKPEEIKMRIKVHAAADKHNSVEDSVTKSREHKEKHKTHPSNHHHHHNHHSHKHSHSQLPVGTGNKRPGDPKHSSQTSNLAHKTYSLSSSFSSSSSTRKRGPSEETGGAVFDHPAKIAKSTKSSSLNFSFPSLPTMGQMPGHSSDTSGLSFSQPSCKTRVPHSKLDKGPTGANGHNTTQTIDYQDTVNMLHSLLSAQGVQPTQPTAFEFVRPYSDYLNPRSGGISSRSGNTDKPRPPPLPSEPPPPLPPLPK
CDK9/cyclin T1, sequence (P50750 whole entry): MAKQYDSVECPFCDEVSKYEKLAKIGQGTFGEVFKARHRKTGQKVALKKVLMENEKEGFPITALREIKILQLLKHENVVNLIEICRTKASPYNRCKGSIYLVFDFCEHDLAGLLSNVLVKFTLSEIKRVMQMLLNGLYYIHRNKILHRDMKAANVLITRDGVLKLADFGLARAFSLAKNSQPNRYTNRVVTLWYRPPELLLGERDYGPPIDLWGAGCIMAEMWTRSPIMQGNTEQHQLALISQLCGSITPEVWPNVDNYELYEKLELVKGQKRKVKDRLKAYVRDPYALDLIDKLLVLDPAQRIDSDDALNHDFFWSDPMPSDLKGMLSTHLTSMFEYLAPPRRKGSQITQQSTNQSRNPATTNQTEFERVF
Cyclin-dependent kinase 9 (Homo sapiens), sequence (P50750 whole entry): as above

SMILES	GI50 (MCF7 [1]) [µM]	GI50 (HCT-116 [2]) [µM]	other results
Cc1cc2nc(C(F)(F)F)[nH]c2cc1C	17	56	–
CS(=O)(=O)c1nc2cc(Cl)c(Cl)cc2n1C1CCCC1	0.6	0.6	Ki (CDK9/cyclin T1): > 5 µM; Activity (HCT-116 [3]): inactive; Activity (HCT-116 [4]): <7%; Activity (HCT-116 [5]): Active
CCc1nc2cc(Cl)c(Cl)cc2n1C1CCCC1	52	38	–
C=CCn1c(C(F)(F)F)nc2cc(Cl)c(Cl)cc21	87	89.2	–
FC(F)(F)c1nc2cc(Cl)c(Cl)cc2n1Cc1ccccc1	8.7	8.6	–
Cc1nc2cc(Cl)c(Cl)cc2[nH]1	28	51	–
Cn1c(C(F)(F)F)nc2cc(Cl)c(Cl)cc21	39	56	–
FC(F)(F)c1nc2cc(Cl)c(Cl)cc2n1CC1CC1	60.2	61.3	–
COc1cc2ncn([C@@H]3O[C@H](CO)[C@@H](O)[C@H]3O)c2cc1OC	> 100	> 100	–
CCc1nc2cc(Cl)c(Cl)cc2[nH]1	48	46	–
FC(F)(F)c1cccc(Cn2c(C(F)(F)F)nc3cc(Cl)c(Cl)cc32)c1	68	50.5	–
CC(C)c1nc2cc(Cl)c(Cl)cc2n1C1CCCC1	43	9	Ki (CDK9/cyclin T1): 3.33 µM; inhibition [6]: inactive
O=[N+]([O-])c1ccc(Cn2c(C(F)(F)F)nc3cc(Cl)c(Cl)cc32)cc1	97.3	81.6	–
OC[C@H]1O[C@@H](n2cnc3cc(Cl)c(Cl)cc32)[C@H](O)[C@@H]1O [DICHLORORIBOBENZIMIDAZOLE]	36	25	Activity (HCT-116 [7]): 20%; Activity (HCT-116 [8]): Active; Activity (HCT-116 [5]): Active
CSc1nc2cc(Cl)c(Cl)cc2n1C1CCCC1	3.9	2.9	Ki (CDK9/cyclin T1): > 5 µM
CCc1nc2ccccc2n1[C@@H]1O[C@H](CO)[C@@H](O)[C@H]1O	71.3	70.6	–
Clc1cc2ncn(C3CCCC3)c2cc1Cl	42	37	–

SMILES	GI50 (MCF7 [1]) [µM]	GI50 (HCT-116 [2]) [µM]	other results
FC(F)(F)c1nc2cc(Cl)c(Cl)cc2[nH]1	6	7	RatioGI50 (MCF7 [9]): 6; RatioGI50 (HCT-116 [10]): 3.5
Cc1cc2nc[nH]c2cc1C [DIMEDAZOL]	20	51	–
Clc1cc2nc(-c3ccccc3Cl)[nH]c2cc1Cl	22	23	–
Clc1cc2nc[nH]c2cc1Cl	73	66	–
O=[N+]([O-])c1cccc(Cn2c(C(F)(F)F)nc3cc(Cl)c(Cl)cc32)c1	60	22.8	–
CCn1c(C(F)(F)F)nc2cc(Cl)c(Cl)cc21	72.9	95.3	–
Fc1ccccc1-c1nc2cc(Cl)c(Cl)cc2[nH]1	47.5	56.5	–
O=[N+]([O-])c1ccccc1Cn1c(C(F)(F)F)nc2cc(Cl)c(Cl)cc21	1.5	5.9	–
CC(C)n1c(C(F)(F)F)nc2cc(Cl)c(Cl)cc21	70.5	81.9	–
Nc1cccc(Cn2c(C(F)(F)F)nc3cc(Cl)c(Cl)cc32)c1	77.5	22.6	–
C[S+]([O-])c1nc2cc(Cl)c(Cl)cc2n1C1CCCC1 (stereo not drawn)	0.5	0.5	Ki (CDK9/cyclin T1): > 5 µM; Activity (HCT-116 [3]): inactive; Activity (HCT-116 [4]): <7%; Activity (HCT-116 [5]): Active
CC(C)c1nc2cc(Cl)c(Cl)cc2[nH]1	57	52	–
Cc1nc2cc(Cl)c(Cl)cc2n1C1CCCC1	40	13	Activity (HCT-116 [7]): >17%; inhibition [11]: Active; Ki (CDK9/cyclin T1): 1.51 µM; Activity (HCT-116 [3]): inactive; inhibition [6]: inactive; inhibition [12]: Dose-dependent effect; inhibition [13]: Active; inhibition [14]: Active; Activity (HCT-116 [5]): Active
FC(F)(F)c1ccc(Cn2c(C(F)(F)F)nc3cc(Cl)c(Cl)cc32)cc1	17	19	–
Nc1ccccc1Cn1c(C(F)(F)F)nc2cc(Cl)c(Cl)cc21	55.6	26.1	–
FC(F)(F)c1nc2cc(Cl)c(Cl)cc2n1C1CCCC1	21	22	–
OC[C@H]1O[C@@H](n2cnc3cc(F)c(F)cc32)[C@H](O)[C@@H]1O	57.9	67	–
